This note sets out measurements from PubChem BioAssay AID1765 (Sanford-Burnham Center for Chemical Genomics, 2009).

A short description of assay [1]: TRAIL dependence of compound-driven PPC-1 killing – cell-based, ATPlite luminescence, 24 h, mechanism study for TRAIL sensitizer project, dose response (AID 1765). The note with it: PPC-1 cytotoxicity with TRAIL, ATPLite luminescence, 24 h. The method in brief: (§1)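 Timing: compound pre-incubation 4 h before TRAIL, then 24 h TRAIL exposure. Material: PPC-1 cell line. Controls: doxorubicin 10 µM with TRAIL, full kill. Dosing: 2-fold series from 10 µM, 0.5% DMSO. Also added: TRAIL at 0.156 ng/mL, or no TRAIL (0 ng/mL). Measured by: ATPlite luminescence.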

Assay [2] deals with PPC-1 cytotoxicity with TRAIL, ATPLite luminescence, 24 h. The description is as above. The method in brief: as §1
Setting [3] is: measured here: max cytotoxicity with TRAIL.
Setting [4] is: measured here: max cytotoxicity without TRAIL.
Where [5] appears, read: measured here: cytotoxicity without TRAIL.

Calls of active or inactive are those of the source.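 The calls were made as follows: active = maximal cell kill higher at a 0.156 ng/ml dose of TRAIL, the death-signal protein, than with no TRAIL; inactive = the rest.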 Bounds are passed on as bounds.

On to `CSc1nc(-c2ccc(C)cc2)nc(C(Cl)Cl)n1`, for which the maximal effect in assay [1] (setting [3]) came out at 94.5%; in assay [1] (setting [4]), 50.4%. Besides, the EC50 is 1 µM in assay [2] and 0.81 µM in assay [2] (setting [5]).

With `CSc1nc(-c2ccccc2)nc(C(Cl)Cl)n1`, the figures for the EC50 in assay [2] and in assay [2] (setting [5]) were > 10 µM (inactive) and greater than 10 µM, respectively.

With `CCSc1nc(-c2ccccc2)nc(C(Cl)Cl)n1`, the maximal effect in assay [1] (setting [3]) amounted to 46.7%; in assay [1] (setting [4]) it was 34.2%. In addition, the EC50 is 2.58 µM in assay [2] and 2.5 µM in assay [2] (setting [5]).
